# According to ChEMBL document CHEMBL4033799, “Stable and Long-Lasting, Novel Bicyclic Peptide Plasma Kallikrein Inhibitors for the Treatment of Diabetic Macular Edema” (J Med Chem, 2018):
# The source made the active and inactive calls. The calls are words filed in the database; no cut-off is given here.
# What was measured:
# Plasma = experiment: Anti-coagulating activity in factor 8-deficient human plasma assessed as increase in coagulation time at 10 uM by aPTT assay; type: functional
# Summary of the method: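 Clotting time measured on a coagulation analyzer using actin FS, 0.025 M CaCl2, FVIII-deficient human plasma and Owren's Veronal Buffer pH 7.35, run per the manufacturer's instructions. Peptide tested from zero (vehicle) up to 10 μM. Each point is the mean ± SD of triplicates.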
# Rattus norvegicus [1] = experiment: Antiinflammatory activity in Sprague-Dawley rat assessed as inhibition carrageenan-induced paw edema at 30 mg/kg, ip pretreated for 15 mins followed by carrageenan challenge measured at 1 hr post carrageenan challenge; type: functional
# Summary of the method: (§1)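 Male Sprague-Dawley rats received peptide IP (30, 10 or 3 mg/kg), or indomethacin IP at 5 mg/kg, 15 min before subplantar carrageenan. Paw volume was followed over time against a vehicle group.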
# Rattus norvegicus [2] = experiment: Antiinflammatory activity in Sprague-Dawley rat assessed as inhibition carrageenan-induced paw edema at 30 mg/kg, ip pretreated for 15 mins followed by carrageenan challenge measured at 2 hrs post carrageenan challenge; type: functional; summary of the method: as §1
# Rattus norvegicus [3] = experiment: Antiinflammatory activity in Sprague-Dawley rat assessed as inhibition carrageenan-induced paw edema at 30 mg/kg, ip pretreated for 15 mins followed by carrageenan challenge measured at 4 hrs post carrageenan challenge; type: functional; summary of the method: as §1
# Rattus norvegicus [4] = experiment: Antidiabetic activity in STZ-induced diabetic Brown-Norway rat model assessed as reduction in retinal vascular leakage at 100 ug/eye administered via ivt measured at 4 weeks post diabetes onset relative to control; type: functional
# Summary of the method: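 Diabetes was induced with STZ in male Brown-Norway rats. Peptide was given intravitreally at 100 μg/eye. Retinal vascular permeability was read as FITC-BSA extravasation 4 weeks after diabetes onset and compared with vehicle-treated diabetic rats. A soluble VEGF-trap served as positive control.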
# Kallikrein-6 = Kallikrein-6 (Homo sapiens, UniProt Q92876); experiment: Inhibition of recombinant human C-terminal His-tagged KLK6 isoform 1 (1 to 244 residues) expressed in HEK293 cells using fluorogenic Boc-QARAMC peptide as substrate by fluorescence based assay
# Summary of the method: (§2)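 Human serine proteases were assayed with substrates and conditions set by each supplier's recommendations. Peptides were first screened at 50 μM. Where inhibition was detected, Ki was determined from activity across peptide concentrations using a tight-binding rate equation.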
# Prothrombin = Prothrombin (Homo sapiens, UniProt P00734); experiment: Inhibition of recombinant human alpha thrombin using fluorogenic peptide as substrate by fluorescence based assay
# Summary of the method: (§3)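 Panel of human serine proteases. Substrates and assay conditions followed each supplier's recommendations. Peptides were first screened at 50 μM. Where inhibition was detectable, hydrolytic activity was measured across a range of peptide concentrations. Ki was obtained by fitting to the tight-binding inhibitor rate equation.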
# Cathepsin G = molecular target: T1, Cathepsin G (Homo sapiens, UniProt P08311); experiment: Inhibition of recombinant human Cathepsin-G; summary of the method: as §3
# T1 sequence (P08311 whole entry): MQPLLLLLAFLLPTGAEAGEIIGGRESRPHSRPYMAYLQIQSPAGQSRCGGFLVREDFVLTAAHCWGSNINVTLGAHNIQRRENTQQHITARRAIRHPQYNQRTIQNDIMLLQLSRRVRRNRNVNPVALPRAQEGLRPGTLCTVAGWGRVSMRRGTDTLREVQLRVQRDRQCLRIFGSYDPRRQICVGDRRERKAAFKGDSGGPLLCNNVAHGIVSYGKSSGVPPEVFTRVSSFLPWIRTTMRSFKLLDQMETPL
# Coagulation factor X = Coagulation factor X (Homo sapiens, UniProt P00742); experiment: Inhibition of recombinant human C-terminal 10His-tagged factor Xa (24 to 488 residues) expressed in baculovirus derived insect sf21 cells using fluorogenic Mca-RPKPVE-Nval-WRK(Dnp)-NH2 peptide as substrate by fluorescence based assay; summary of the method: as §2
# [5] = molecular target: T2, Complement C1s subcomponent (Homo sapiens, UniProt P09871); experiment: Inhibition of recombinant human C-terminal 6His-tagged complement component C1s (1 to 688 residues) expressed in mouse NS0 cells using fluorogenic Z-Lys-SBzl peptide as substrate after 5 mins by fluorescence based assay; summary of the method: as §2
# T2 sequence (P09871 whole entry): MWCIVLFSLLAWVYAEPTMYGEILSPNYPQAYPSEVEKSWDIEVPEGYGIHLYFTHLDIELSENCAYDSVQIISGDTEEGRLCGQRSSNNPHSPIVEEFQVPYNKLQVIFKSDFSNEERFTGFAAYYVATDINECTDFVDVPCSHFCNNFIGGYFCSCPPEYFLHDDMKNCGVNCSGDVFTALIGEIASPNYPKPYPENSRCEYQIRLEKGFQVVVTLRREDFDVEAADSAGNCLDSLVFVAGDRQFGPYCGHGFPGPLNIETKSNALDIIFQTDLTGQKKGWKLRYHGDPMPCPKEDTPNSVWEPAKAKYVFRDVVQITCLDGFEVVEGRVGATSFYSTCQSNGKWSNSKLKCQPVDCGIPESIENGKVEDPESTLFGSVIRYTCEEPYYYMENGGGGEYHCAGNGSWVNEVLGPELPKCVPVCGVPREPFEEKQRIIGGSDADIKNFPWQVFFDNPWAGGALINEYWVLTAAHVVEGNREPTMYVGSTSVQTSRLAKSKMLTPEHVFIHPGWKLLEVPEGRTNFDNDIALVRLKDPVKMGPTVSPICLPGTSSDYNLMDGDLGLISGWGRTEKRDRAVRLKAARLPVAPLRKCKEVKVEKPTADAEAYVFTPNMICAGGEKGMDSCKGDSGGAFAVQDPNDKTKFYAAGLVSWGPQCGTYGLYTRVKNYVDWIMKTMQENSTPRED
# Oryctolagus cuniculus = species on record: Oryctolagus cuniculus; experiment: Inhibition of plasma kallikrein in rabbit plasma using HMWK as substrate assessed as suppression of kaolin-activated protein induced bradykinin release at 2 uM preincubated for 15 mins followed by substrate addition measured after 15 min by ELISA
# Rattus norvegicus [6] = experiment: Antiinflammatory activity in Sprague-Dawley rat carrageenan-induced paw edema model assessed as inhibition of paw edema AUC (0 to 2 hrs) at 10 to 30 mg/kg, ip pretreated for 15 mins followed by carrageenan challenge; type: functional, organism-based; summary of the method: as §1
# Mus musculus = experiment: Antidiabetic activity in STZ-induced diabetic C57BL/6J mouse model assessed as reduction in retinal vascular permeability at 100 ug administered 4 times via ivt measured at 8 weeks post diabetes onset relative to control; type: functional
# Summary of the method: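 Diabetes was induced with STZ in male C57BL/6J mice. Peptide was given as repeated intravitreal injections (4 × 100 μg). Retinal permeability was read as FITC-BSA extravasation 8 weeks after diabetes onset and compared with vehicle-treated diabetic mice. The anti-VEGFR2 antibody DC101 (6.2 μg/eye, single dose) served as positive control.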
# Rattus norvegicus [7] = experiment: Antiinflammatory activity in ip dosed Sprague-Dawley rat carrageenan-induced paw edema model assessed as inhibition of edema pretreated for 15 mins followed by carrageenan challenge measured up to 6 hrs; type: functional, organism-based; summary of the method: as §1
Structure (SMILES),Activity (Plasma),inhibition in vivo at 30 mg/kg (Rattus norvegicus [1]),inhibition in vivo at 30 mg/kg (Rattus norvegicus [2]),inhibition in vivo at 30 mg/kg (Rattus norvegicus [3]),inhibition (INH) (Rattus norvegicus [4]),Ki (Kallikrein-6),Ki (Prothrombin),Ki (Cathepsin G),Ki (Coagulation factor X),Ki [5],inhibition (Oryctolagus cuniculus),inhibition (Rattus norvegicus [6]),inhibition (Mus musculus),inhibition (Rattus norvegicus [7])
CC(=O)N[C@H]1CSCc2cc3cc(c2)CSC[C@H](NC(=O)[C@H](CCCCNC(=N)N)NC(=O)[C@H](Cc2ccc(O)cc2)NC(=O)[C@@H]2CCN2C(=O)[C@H](Cc2ccccc2)NC(=O)[C@H](CO)NC1=O)C(=O)N[C@@H](C)CN[C@@H](Cc1cnc[nH]1)C(=O)N[C@@H](CCC(N)=O)C(=O)N[C@@H](CC(=O)O)C(=O)N[C@@H](CC(C)C)C(=O)N[C@H](C(=O)O)CSC3,15%,90%,52%,32%,30%,,,,,,,,,
CC(=O)N[C@H]1CSCc2cc3cc(c2)CSC[C@@H](NC(=O)[C@H](CCCCNC(=N)N)NC(=O)[C@H](Cc2ccc(O)cc2)NC(=O)C2CCN2C(=O)[C@H](Cc2ccccc2)NC(=O)[C@H](CO)NC1=O)C(=O)N[C@@H](C)CN[C@@H](Cc1cnc[nH]1)C(=O)N[C@@H](CCC(N)=O)C(=O)N[C@@H](CC(=O)O)C(=O)N[C@@H](CC(C)C)C(=O)N[C@H](C(=O)O)CSC3 (some centres undefined),,,,,,> 50 µM,> 50 µM,> 50 µM,> 50 µM,> 50 µM,inactive,Active,inactive,Dose-dependent effect
